The values that follow come from ChEMBL document CHEMBL1147832, “Flexible synthesis and biological evaluation of novel 5-deoxyadenophorine analogues” (Bioorg Med Chem Lett, 2006).

Assay [1] can be described thus: Inhibition of yeast alpha glucosidase. On the set-up: species or system Saccharomyces cerevisiae.
In assay [2] the target is T1, Beta-galactosidase (Aspergillus niger) (UniProt P29853).
T1 sequence (whole entry): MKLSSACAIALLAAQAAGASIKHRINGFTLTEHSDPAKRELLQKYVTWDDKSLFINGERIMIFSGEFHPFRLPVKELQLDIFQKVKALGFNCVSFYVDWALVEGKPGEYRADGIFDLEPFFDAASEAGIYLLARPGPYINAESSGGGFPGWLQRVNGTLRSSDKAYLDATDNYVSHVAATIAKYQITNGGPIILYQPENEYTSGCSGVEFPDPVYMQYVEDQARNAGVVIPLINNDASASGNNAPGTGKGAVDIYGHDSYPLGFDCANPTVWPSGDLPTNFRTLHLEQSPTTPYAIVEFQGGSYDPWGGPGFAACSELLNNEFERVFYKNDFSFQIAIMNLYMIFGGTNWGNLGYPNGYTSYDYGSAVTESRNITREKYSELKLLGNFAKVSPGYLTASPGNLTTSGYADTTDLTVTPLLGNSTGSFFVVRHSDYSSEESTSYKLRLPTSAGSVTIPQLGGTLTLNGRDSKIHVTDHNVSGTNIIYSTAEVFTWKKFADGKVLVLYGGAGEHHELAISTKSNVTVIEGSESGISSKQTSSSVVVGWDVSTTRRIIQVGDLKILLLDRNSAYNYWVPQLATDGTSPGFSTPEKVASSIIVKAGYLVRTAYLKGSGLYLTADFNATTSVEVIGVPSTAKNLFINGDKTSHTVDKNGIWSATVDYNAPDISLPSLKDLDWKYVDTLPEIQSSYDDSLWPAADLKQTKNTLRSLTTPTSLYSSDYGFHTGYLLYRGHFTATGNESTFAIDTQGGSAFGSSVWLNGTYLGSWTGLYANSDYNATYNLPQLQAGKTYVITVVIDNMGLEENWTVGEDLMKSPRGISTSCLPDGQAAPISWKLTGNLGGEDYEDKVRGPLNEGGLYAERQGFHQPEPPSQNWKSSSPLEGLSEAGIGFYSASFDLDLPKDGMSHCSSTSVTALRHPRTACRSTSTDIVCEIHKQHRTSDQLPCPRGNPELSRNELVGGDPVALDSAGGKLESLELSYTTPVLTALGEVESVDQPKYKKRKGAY
The assay is described as follows: Inhibition of Aspergillus beta galactosidase at 1 mM. The essentials:
(§1)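 Commercial enzymes: yeast α-glucosidase, almond β-glucosidase, green coffee bean α-galactosidase, Aspergillus β-galactosidase. Each was run at its optimum pH and temperature with the matching p-nitrophenyl glycoside at a substrate concentration equal to the calculated Km. Inhibitor was at 1 mM final. Low-pH reactions were stopped with 400 mM Na2CO3. Released p-nitrophenol was read at 405 nm, giving % inhibition.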

Assay [3] deals with Alpha-galactosidase (Coffea arabica) (UniProt Q5DUH8). As to the kind of experiment: Inhibition of green coffee alpha galactosidase at 1 mM. The essentials: as §1
Assay [4] has as its target T2, Alpha-glucosidase-like (Oryza sativa Japonica Group) (UniProt A0A5S6RD55).
T2 sequence (whole entry): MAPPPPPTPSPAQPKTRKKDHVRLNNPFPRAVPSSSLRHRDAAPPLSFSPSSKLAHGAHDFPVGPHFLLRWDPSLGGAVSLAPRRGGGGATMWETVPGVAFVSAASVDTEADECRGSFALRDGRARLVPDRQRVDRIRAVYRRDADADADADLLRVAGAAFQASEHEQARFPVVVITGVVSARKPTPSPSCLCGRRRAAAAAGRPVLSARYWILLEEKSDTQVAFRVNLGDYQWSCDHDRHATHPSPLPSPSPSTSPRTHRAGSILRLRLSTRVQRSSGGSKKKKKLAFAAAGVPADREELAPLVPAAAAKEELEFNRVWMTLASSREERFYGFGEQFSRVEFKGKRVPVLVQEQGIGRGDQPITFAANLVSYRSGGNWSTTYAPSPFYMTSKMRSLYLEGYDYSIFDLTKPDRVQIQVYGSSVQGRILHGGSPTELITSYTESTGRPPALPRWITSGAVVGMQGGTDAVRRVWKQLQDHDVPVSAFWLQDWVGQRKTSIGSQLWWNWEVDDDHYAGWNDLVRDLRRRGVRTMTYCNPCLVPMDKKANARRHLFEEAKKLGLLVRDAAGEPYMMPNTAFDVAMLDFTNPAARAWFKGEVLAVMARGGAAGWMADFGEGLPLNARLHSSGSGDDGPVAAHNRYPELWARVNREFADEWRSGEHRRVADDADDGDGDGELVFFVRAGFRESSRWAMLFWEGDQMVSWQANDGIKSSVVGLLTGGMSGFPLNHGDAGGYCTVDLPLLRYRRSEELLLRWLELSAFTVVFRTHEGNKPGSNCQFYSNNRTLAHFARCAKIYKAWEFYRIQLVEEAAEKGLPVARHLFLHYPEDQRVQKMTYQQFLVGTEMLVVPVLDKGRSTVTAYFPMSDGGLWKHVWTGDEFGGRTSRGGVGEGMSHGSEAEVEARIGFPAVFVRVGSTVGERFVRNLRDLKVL
The assay is described as follows: Inhibition of rice alpha glucosidase at 1 mM.

In assay [5] the target is T3, Beta-galactosidase (Bos taurus, UniProt Q58D55).
T3 sequence (Q58D55 whole entry): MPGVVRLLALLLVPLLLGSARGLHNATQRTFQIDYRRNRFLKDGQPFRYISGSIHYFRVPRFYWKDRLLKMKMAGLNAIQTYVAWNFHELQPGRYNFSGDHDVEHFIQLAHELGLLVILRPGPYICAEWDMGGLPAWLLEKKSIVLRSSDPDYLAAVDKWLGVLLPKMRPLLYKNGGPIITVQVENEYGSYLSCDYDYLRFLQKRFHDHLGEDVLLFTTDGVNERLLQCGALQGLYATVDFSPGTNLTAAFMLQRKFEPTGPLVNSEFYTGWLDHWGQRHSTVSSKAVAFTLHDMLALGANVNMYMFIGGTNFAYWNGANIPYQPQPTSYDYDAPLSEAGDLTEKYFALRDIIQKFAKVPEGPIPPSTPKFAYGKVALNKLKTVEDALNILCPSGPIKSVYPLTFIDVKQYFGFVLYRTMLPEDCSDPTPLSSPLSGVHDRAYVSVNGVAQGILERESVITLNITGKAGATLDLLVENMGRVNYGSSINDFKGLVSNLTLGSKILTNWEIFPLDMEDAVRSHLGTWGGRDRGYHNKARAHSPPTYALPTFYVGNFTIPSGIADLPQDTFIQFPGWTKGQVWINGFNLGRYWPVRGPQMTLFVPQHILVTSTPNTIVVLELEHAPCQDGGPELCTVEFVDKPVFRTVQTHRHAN
The assay is described as follows: Inhibition of bovine liver beta galactosidase.

Assay [6] deals with Alpha-galactosidase (Coffea arabica, UniProt Q5DUH8). The assay is described as follows: Inhibition of green coffee alpha galactosidase.
In assay [7] the test system is Saccharomyces cerevisiae. The assay is described as follows: Inhibition of yeast alpha glucosidase at 1 mM. The essentials:
as §1

Alpha-galactosidase (Coffea arabica), sequence (Q5DUH8 as listed by the source): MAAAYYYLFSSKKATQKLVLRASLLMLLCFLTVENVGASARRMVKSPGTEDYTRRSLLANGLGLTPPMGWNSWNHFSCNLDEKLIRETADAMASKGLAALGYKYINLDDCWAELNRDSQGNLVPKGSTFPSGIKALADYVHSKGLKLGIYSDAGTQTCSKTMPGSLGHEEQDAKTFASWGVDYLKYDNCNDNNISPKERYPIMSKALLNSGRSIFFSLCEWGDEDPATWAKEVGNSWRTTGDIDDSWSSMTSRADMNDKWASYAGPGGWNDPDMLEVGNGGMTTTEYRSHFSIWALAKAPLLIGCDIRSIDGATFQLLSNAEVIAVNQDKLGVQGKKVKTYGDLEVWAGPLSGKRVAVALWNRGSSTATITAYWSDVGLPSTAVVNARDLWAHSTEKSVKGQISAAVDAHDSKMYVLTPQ
Alpha-galactosidase, sequence (Q5DUH8 whole entry): as the sequence (Q5DUH8 as listed by the source) above

Usually Ki stands for a dissociation constant, usually derived from enzyme kinetics or from competition with a known ligand. What is called inhibition is the percentage by which the read-out fell short of the control. A lower inhibition goes with little suppression. In assay [1], `CCCCCCCCCCC[C@@H]1C[C@H](O)[C@@H](O)[C@@H](CO)N1` gave a Ki of 196 µM. Besides, the inhibition in assay [2] and in assay [3] was less than 40% each time.
In general, IC50 refers to the concentration that inhibits the measured activity by half. Higher therefore signals lower potency. Regarding `CC[C@@H]1C[C@H](O)[C@@H](O)[C@@H](CO)N1`, the inhibition in assay [4] was less than 40%. Further, the IC50 in assay [5] was 34 µM; in assay [6], 6.4 µM.
Turning to `CC[C@@H]1C[C@@H](O)[C@@H](O)[C@@H](CO)N1`, the Ki in assay [1] is 123 µM; in assay [6], 721 µM. This compound also displayed an inhibition in assay [2] of less than 40%.
Consider `CCCC[C@@H]1C[C@H](O)[C@@H](O)[C@@H](CO)N1`, for which the inhibition in assay [7], in assay [2] and in assay [3] was less than 40% in each case.
As for `CCC[C@@H]1C[C@H](O)[C@@H](O)[C@@H](CO)N1`, the inhibition in assay [7], in assay [2] and in assay [3] was less than 40% throughout.
Take `CCCCCCC[C@@H]1C[C@@H](O)[C@@H](O)[C@@H](CO)N1`: the values for the Ki in assay [1] and in assay [6] were 154 µM and 141 µM, respectively. The compound also returned an inhibition in assay [2] of less than 40%.
For the compound `CCCCCCC[C@@H]1C[C@H](O)[C@@H](O)[C@@H](CO)N1`, the inhibition in assay [7], in assay [2] and in assay [3] was less than 40% in each case.
